Results as given in ChEMBL document CHEMBL1127665, “Synthesis and antibacterial activity of new quinolones containing a 7-[3-(1-amino-1-methylethyl)-1-pyrrolidinyl] moiety. Gram-positive agents with excellent oral activity and low side-effect potential” (J Med Chem, 1994).
In brackets after ≈: the same amount, converted by molar mass.

Legend:
Enterobacter cloacae = assay: Minimum inhibitory concentration against Enterobacter cloacae MA 2646; assay type: functional
Staphylococcus aureus [1] = assay: Minimum inhibitory concentration against Staphylococcus aureus UC-76; assay type: functional
Outline: (§1)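 Tested by microtitration against a panel of 10 Gram-positive and Gram-negative organisms. MIC is reported in μg/mL.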

Enterococcus faecalis = assay: Minimum inhibitory concentration against Streptococcus faecalis MGH-2; assay type: functional; outline: as §1
Klebsiella pneumoniae = assay: Minimum inhibitory concentration against Klebsiella pneumoniae MGH-2; assay type: functional; outline: as §1
Providencia rettgeri = assay: Minimum inhibitory concentration against M1771 strain of Providencia rettgeri; assay type: functional; outline: as §1
Staphylococcus aureus [2] = assay: Minimum inhibitory concentration against Staphylococcus aureus H 228; assay type: functional; outline: as §1
Escherichia coli = assay: Minimum inhibitory concentration against Escherichia coli Vogel; assay type: functional; outline: as §1
Pseudomonas aeruginosa = assay: Minimum inhibitory concentration against U1-18 cell line from Pseudomonas aeruginosa; assay type: functional; outline: as §1
Streptococcus pyogenes = assay: Minimum inhibitory concentration against Streptococcus pyogenes C203; assay type: functional; outline: as §1
Streptococcus pneumoniae = assay: Minimum inhibitory concentration tested against Streptococcus pneumoniae SV-1; assay type: functional; outline: as §1
Mus musculus [3] = assay: In vivo antibacterial activity against Streptococcus pyogenes after following oral administration; assay type: functional; details: read-out: PD50
Outline: (§2)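 Acute lethal systemic infection in female Charles River CD-1 mice. Compound given orally or subcutaneously. Potency expressed as median protective dose (PD50, mg/kg), the dose preventing death in 50% of animals.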

Mus musculus [4] = assay: In vivo antibacterial activity against Escherichia coli after following subcutaneous administration; assay type: functional; details: sc, read-out: PD50; outline: as §2
Mus musculus [5] = assay: In vivo antibacterial activity against Escherichia coli after following oral administration; assay type: functional; details: read-out: PD50; outline: as §2
Mus musculus [6] = assay: In vivo antibacterial activity against Streptococcus pyogenes after following subcutaneous administration; assay type: functional; details: sc, read-out: PD50; outline: as §2
V79 = assay: Clonogenic cytotoxicity against Hamster V-79 cells; assay type: cell-based; details: Cricetulus griseus
[7] = The no effect dose (NED) for phototoxicity in mouse; assay type: organism-based; details: in vivo, read-out: NED
Outline: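 Female CD-1 mice were depilated and dosed orally, with five animals per dose plus controls. After each dose the mice were exposed to UVA for 3 h. This was repeated daily for 4 days. Any redness or erythema relative to control was scored positive. The value is the highest dose producing no effect, in mg/kg.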

Structure (SMILES)	MIC (Enterobacter cloacae) [µg/mL]	MIC (Staphylococcus aureus [1]) [µg/mL]	MIC (Enterococcus faecalis) [µg/mL]	MIC (Klebsiella pneumoniae) [µg/mL]	MIC (Providencia rettgeri) [µg/mL]	MIC (Staphylococcus aureus [2]) [µg/mL]	MIC (Escherichia coli) [µg/mL]	MIC (Pseudomonas aeruginosa) [µg/mL]	MIC (Streptococcus pyogenes) [µg/mL]	MIC (Streptococcus pneumoniae) [µg/mL]	ED50 (Mus musculus [3]) [mg/kg]	ED50 (Mus musculus [4]) [mg/kg]	ED50 (Mus musculus [5]) [mg/kg]	ED50 (Mus musculus [6]) [mg/kg]	IC50 (V79) [µg/mL]	NOAEL [7] [mg/kg]
NCC1CCN(c2nc3c(cc2F)c(=O)c(C(=O)O)cn3-c2ccc(F)cc2F)C1 (centres undefined)	0.05 (≈ 0.12 µM)	0.013 (≈ 0.0311 µM)	0.025 (≈ 0.0598 µM)	0.1 (≈ 0.239 µM)	0.2 (≈ 0.478 µM)	0.05 (≈ 0.12 µM)	0.05 (≈ 0.12 µM)	0.4 (≈ 0.956 µM)	0.025 (≈ 0.0598 µM)	0.025 (≈ 0.0598 µM)						
CC(C)(N)[C@H]1CCN(c2c(F)cc3c(=O)c(C(=O)O)cn(C4CC4)c3c2Cl)C1.Cl	0.1	0.013	0.05	0.2	0.4	0.025	0.1	1.6	0.025	0.013	13	4	27	4		
NCC1CCN(c2c(F)cc3c(=O)c(C(=O)O)cn(C4CC4)c3c2Cl)C1 (centres undefined)	0.025 (≈ 0.0658 µM)	0.003 (≈ 0.0079 µM)	0.006 (≈ 0.0158 µM)	0.05 (≈ 0.132 µM)	0.05 (≈ 0.132 µM)	0.003 (≈ 0.0079 µM)	0.025 (≈ 0.0658 µM)	0.4 (≈ 1.05 µM)	0.003 (≈ 0.0079 µM)	0.003 (≈ 0.0079 µM)	5	1	33	0.2		
COc1c(N2CCC(CN)C2)c(F)cc2c(=O)c(C(=O)O)cn(C3CC3)c12 (centres undefined)	0.05 (≈ 0.133 µM)	0.003 (≈ 0.00799 µM)	0.013 (≈ 0.0346 µM)	0.1 (≈ 0.266 µM)	0.1 (≈ 0.266 µM)	0.025 (≈ 0.0666 µM)	0.05 (≈ 0.133 µM)	0.8 (≈ 2.13 µM)	0.003 (≈ 0.00799 µM)	0.003 (≈ 0.00799 µM)	11			0.6		
COc1c(N2CC[C@@H](C(C)(C)N)C2)c(F)cc2c(=O)c(C(=O)O)cn(C3CC3)c12.Cl	0.1	0.003	0.013	0.2	0.4	0.013	0.1	1.6	0.003	0.003	2	3	26	0.6	18	
CC(C)(N)[C@H]1CCN(c2nc3c(cc2F)c(=O)c(C(=O)O)cn3-c2ccc(F)cc2F)C1.Cl	0.4	0.1	0.4	0.8	1.6	0.4	0.4	3.1	0.4	0.4						
NCC1CCN(c2nc3c(cc2F)c(=O)c(C(=O)O)cn3C2CC2)C1 (centres undefined)	0.1 (≈ 0.289 µM)	0.003 (≈ 0.00866 µM)	0.025 (≈ 0.0722 µM)	0.1 (≈ 0.289 µM)	0.4 (≈ 1.15 µM)	0.1 (≈ 0.289 µM)	0.05 (≈ 0.144 µM)	0.2 (≈ 0.577 µM)	0.025 (≈ 0.0722 µM)	0.1 (≈ 0.289 µM)	39	1	17	4	42 (≈ 121 µM)	
CC(C)(N)[C@H]1CCN(c2nc3c(cc2F)c(=O)c(C(=O)O)cn3C2CC2)C1.Cl	0.2	0.025	0.1	0.4	0.8	0.1	0.2	3.1	0.1	0.05	32	3	10	6		55
NCC1CCN(c2cc3c(cc2F)c(=O)c(C(=O)O)cn3C2CC2)C1 (centres undefined)	0.1 (≈ 0.29 µM)	0.006 (≈ 0.0174 µM)	0.05 (≈ 0.145 µM)	0.1 (≈ 0.29 µM)	0.2 (≈ 0.579 µM)	0.05 (≈ 0.145 µM)	0.05 (≈ 0.145 µM)	0.8 (≈ 2.32 µM)	0.013 (≈ 0.0376 µM)	0.013 (≈ 0.0376 µM)	> 100	2	> 100	4		
